According to PMC12772459 (The Journal of general physiology, 2025):
Like-named read-outs stand apart in the source and are kept apart here.

Assays:
[1] = ref Volkmann et al., 2016; cited from earlier work
GluN1/2A-V783L = GluN1/2A-V783L (Rattus norvegicus, UniProt P35439+Q00959, V783L); assay: Two-electrode voltage-clamp recordings, mutant GluN1/2A-V783L; type: cell-based; details: 0.5 μM glycine; for Hill slope nH of inhibition: 300 μM glutamate; for decrease of potency compared to wild type GluN1/2A: saturating glutamate
GluN1/2A-M788T = GluN1/2A-M788T (Rattus norvegicus, UniProt P35439+Q00959, M788T); assay: Two-electrode voltage-clamp recordings, mutant GluN1/2A-M788T; type: cell-based
GluN1/2A-M788T, sequence (Q00959 23-1464 M788T, other chains not shown): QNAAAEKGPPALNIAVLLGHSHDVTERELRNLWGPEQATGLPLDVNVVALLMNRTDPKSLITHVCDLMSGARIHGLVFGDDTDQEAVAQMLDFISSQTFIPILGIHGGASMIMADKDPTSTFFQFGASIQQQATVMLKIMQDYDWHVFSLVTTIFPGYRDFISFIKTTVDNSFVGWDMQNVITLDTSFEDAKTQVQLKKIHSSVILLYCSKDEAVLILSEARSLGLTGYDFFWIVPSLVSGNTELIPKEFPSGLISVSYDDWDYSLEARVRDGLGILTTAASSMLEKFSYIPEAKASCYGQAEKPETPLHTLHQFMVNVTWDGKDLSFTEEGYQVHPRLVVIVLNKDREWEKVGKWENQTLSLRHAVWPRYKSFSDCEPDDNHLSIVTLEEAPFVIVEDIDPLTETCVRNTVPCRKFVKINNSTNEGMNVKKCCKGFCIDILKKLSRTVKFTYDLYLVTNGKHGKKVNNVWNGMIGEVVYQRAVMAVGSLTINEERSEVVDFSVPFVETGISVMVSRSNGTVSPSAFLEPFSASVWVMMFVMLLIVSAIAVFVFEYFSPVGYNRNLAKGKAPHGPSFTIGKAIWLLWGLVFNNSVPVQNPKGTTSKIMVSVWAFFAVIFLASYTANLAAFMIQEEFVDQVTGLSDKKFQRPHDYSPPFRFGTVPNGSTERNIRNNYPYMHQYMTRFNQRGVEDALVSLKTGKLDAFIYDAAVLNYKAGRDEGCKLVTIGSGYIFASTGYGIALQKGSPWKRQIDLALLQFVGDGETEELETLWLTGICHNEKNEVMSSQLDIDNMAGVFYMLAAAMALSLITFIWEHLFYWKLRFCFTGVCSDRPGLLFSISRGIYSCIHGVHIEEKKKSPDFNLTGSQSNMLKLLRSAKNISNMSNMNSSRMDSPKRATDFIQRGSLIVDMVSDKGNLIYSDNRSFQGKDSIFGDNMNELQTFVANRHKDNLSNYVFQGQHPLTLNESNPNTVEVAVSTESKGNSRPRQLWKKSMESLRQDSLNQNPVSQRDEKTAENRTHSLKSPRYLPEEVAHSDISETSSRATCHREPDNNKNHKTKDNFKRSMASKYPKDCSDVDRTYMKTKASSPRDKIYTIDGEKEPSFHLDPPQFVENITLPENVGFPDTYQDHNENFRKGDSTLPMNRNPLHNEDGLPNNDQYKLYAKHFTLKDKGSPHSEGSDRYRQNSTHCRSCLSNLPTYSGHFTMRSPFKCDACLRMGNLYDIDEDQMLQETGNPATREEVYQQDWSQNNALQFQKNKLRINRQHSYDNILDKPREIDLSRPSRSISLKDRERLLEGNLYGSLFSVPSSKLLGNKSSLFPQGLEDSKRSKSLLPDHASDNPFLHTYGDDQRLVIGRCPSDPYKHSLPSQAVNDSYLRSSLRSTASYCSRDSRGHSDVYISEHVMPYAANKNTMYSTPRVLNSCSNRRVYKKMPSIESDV

GluN1/2A-V529I = GluN1/2A-V529I (Rattus norvegicus, UniProt P35439+Q00959, V529I); assay: Two-electrode voltage-clamp recordings, mutant GluN1/2A-V529I; type: cell-based
GluN1/2B receptors = GluN1/2B receptors (Rattus norvegicus, UniProt P35439+Q00960); assay: Two-electrode voltage-clamp recordings of recombinant GluN1/2B receptors; type: cell-based; details: for Hill slope nH of inhibition: 0.3 μM glycine, 100 μM glutamate; for selectivity for GluN1/2A over GluN1/2B: glycine concentration close to respective EC50
GluN1/2A-E789Q = GluN1/2A-E789Q (Rattus norvegicus, UniProt P35439+Q00959, E789Q); assay: Two-electrode voltage-clamp recordings, mutant GluN1/2A-E789Q; type: cell-based
GluN1/2A-E789Q, sequence (Q00959 23-1464 E789Q, other chains not shown): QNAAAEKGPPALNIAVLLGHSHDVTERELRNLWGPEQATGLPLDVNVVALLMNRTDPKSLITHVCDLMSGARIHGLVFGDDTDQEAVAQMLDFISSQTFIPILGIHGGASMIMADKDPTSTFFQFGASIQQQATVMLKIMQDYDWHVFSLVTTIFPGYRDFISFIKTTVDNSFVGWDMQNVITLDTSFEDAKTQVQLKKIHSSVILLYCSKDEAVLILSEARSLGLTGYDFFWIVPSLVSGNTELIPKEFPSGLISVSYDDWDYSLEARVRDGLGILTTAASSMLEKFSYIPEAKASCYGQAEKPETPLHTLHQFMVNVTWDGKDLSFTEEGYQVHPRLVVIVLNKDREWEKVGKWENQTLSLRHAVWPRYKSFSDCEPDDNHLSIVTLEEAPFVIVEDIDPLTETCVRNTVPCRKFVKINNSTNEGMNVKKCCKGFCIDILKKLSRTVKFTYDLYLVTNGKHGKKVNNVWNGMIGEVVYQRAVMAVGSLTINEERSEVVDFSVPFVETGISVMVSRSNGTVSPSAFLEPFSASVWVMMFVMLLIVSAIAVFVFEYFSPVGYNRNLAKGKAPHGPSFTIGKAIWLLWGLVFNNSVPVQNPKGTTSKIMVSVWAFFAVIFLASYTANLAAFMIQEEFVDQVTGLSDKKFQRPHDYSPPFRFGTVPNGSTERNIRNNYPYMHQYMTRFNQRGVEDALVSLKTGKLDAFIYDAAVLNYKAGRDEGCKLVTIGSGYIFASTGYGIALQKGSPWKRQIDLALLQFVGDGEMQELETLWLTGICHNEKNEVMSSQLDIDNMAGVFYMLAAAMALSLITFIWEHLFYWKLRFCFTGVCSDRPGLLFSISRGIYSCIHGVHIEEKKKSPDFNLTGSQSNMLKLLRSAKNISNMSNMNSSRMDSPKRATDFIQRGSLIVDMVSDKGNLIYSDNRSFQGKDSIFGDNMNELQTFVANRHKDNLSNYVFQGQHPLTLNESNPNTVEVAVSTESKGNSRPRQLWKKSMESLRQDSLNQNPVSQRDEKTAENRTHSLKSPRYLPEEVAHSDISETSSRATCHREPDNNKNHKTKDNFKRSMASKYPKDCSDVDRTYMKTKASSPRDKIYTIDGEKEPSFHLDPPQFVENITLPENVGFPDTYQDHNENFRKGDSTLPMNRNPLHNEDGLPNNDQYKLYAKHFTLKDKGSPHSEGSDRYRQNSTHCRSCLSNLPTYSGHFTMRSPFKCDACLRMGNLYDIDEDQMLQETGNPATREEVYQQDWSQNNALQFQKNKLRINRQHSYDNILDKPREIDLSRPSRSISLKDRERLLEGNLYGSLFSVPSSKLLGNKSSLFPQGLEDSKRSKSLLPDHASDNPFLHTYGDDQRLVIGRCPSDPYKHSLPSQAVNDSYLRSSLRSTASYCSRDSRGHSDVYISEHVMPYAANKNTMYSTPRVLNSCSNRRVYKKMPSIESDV

[2] = tested on: triheteromeric GluN1/2A/2B receptors; type: cell-based, rat; details: 100 μM glutamate; for Hill slope nH of inhibition: 1 μM glycine; for IC50: read-out: IC50 (95% CI), […] μM glycine
GluN1/2D receptors = GluN1/2D receptors (Rattus norvegicus, UniProt P35439+Q62645); assay: Two-electrode voltage-clamp recordings of recombinant GluN1/2D receptors; type: cell-based; details: for Hill slope nH of inhibition: 0.1 μM glycine, 100 μM glutamate; for selectivity for GluN1/2A over GluN1/2D: glycine concentration close to respective EC50
GluN1/2A-T797S = GluN1/2A-T797S (Rattus norvegicus, UniProt P35439+Q00959, T797S); assay: Two-electrode voltage-clamp recordings, mutant GluN1/2A-T797S; type: cell-based
GluN1/2A-T797S, sequence (Q00959 23-1464 T797S, other chains not shown): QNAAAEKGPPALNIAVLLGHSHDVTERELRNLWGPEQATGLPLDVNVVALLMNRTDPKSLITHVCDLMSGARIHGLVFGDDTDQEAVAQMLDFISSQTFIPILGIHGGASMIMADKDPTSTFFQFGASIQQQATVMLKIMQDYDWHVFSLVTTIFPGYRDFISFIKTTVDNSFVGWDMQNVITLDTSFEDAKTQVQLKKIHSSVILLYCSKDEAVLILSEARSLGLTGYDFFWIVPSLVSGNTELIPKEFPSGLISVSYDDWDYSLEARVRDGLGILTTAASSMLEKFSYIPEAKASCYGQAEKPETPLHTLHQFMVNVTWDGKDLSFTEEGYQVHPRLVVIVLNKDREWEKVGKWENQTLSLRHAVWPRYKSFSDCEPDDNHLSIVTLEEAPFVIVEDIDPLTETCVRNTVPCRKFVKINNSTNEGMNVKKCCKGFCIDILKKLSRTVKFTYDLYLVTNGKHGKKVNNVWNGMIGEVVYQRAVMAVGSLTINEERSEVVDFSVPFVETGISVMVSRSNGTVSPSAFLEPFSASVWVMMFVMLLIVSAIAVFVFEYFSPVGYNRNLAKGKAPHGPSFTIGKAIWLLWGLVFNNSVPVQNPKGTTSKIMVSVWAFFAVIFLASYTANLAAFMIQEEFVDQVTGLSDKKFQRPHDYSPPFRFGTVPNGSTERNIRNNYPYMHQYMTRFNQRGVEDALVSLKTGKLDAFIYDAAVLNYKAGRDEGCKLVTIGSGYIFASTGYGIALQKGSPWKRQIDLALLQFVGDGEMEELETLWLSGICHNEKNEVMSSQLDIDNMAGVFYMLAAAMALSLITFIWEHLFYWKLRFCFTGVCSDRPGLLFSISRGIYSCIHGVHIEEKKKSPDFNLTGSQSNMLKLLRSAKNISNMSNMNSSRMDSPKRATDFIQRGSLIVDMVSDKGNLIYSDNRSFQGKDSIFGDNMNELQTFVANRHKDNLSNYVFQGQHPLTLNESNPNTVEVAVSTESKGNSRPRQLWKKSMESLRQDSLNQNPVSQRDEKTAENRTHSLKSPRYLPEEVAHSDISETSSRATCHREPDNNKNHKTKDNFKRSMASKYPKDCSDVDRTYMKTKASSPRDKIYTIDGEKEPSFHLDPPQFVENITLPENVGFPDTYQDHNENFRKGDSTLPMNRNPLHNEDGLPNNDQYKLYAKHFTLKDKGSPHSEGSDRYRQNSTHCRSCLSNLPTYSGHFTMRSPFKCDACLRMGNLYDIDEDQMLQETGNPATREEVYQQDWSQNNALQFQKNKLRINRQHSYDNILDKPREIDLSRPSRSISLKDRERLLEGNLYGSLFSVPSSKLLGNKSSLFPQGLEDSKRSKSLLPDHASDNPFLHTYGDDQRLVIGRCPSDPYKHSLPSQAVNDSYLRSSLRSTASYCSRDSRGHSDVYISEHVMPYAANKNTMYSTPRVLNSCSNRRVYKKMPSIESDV

GluN1/2A receptors [3] = target: T1, GluN1/2A receptors (Rattus norvegicus, UniProt P35439+Q00959); type: cell-based; details: for selectivity for GluN1/2A over GluN1/2B-D receptors: in 1 μM glycine; for IC50: read-out: IC50 (95% CI), […] μM glycine
GluN1/2A receptors [4] = target: T1, GluN1/2A receptors; details: ref Lotti et al., 2025, cited from earlier work; for Kb: read-out: binding affinity KB
GluN1/2C receptors = GluN1/2C receptors (Rattus norvegicus, UniProt P35439+Q00961); assay: Two-electrode voltage-clamp recordings of recombinant GluN1/2C receptors; type: cell-based; details: for selectivity for GluN1/2A over GluN1/2C: glycine concentration close to respective EC50
GluN1/2A-M788I = GluN1/2A-M788I (Rattus norvegicus, UniProt P35439+Q00959, M788I); assay: Two-electrode voltage-clamp recordings, mutant GluN1/2A-M788I; type: cell-based
GluN1/2A-V783F = GluN1/2A-V783F (Rattus norvegicus, UniProt P35439+Q00959, V783F); assay: Two-electrode voltage-clamp recordings, mutant GluN1/2A-V783F; type: cell-based; details: 0.5 μM glycine; for Hill slope nH of inhibition: 300 μM glutamate; for decrease of potency compared to wild type GluN1/2A: saturating glutamate
GluN1/2A-I755V+Y754K = GluN1/2A-I755V+Y754K (Rattus norvegicus, UniProt P35439+Q00959, I755V/Y754K); assay: Two-electrode voltage-clamp recordings, mutant GluN1/2A-I755V+Y754K; type: cell-based; details: 1 μM glycine, 300 μM glutamate
GluN1/2A receptors [5] = target: T1, GluN1/2A receptors; type: cell-based; details: global non-linear regression of glycine concentration-response data
GluN1/2A-Y754K = GluN1/2A-Y754K (Rattus norvegicus, UniProt P35439+Q00959, Y754K); assay: Two-electrode voltage-clamp recordings, mutant GluN1/2A-Y754K; type: cell-based; details: 300 μM glutamate
GluN1/2A-I755V = GluN1/2A-I755V (Rattus norvegicus, UniProt P35439+Q00959, I755V); assay: Two-electrode voltage-clamp recordings, mutant GluN1/2A-I755V; type: cell-based; details: 300 μM glutamate
GluN1/2A-I755F = GluN1/2A-I755F (Rattus norvegicus, UniProt P35439+Q00959, I755F); assay: Two-electrode voltage-clamp recordings, mutant GluN1/2A-I755F; type: cell-based
[6] = tested on: NMDA receptor-mediated EPSCs from CA1 pyramidal neurons; type: cell-based, mouse; details: 3 μM compound, baseline vs following NAM application
Method in brief: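 Hippocampal slices from 3–5-week-old male and female C57BL/6J mice, perfused with aCSF at 32 °C. Whole-cell recordings from CA1 cells with Cs-based internal solution at +40 mV. Schaffer collaterals stimulated every 30 s with 10 μM NBQX and 10 μM gabazine. After 5-min baseline, test compound bath-applied at 3 μM. τW from double-exponential fit of deactivation; ratio paired t-test.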

[7] = target: triheteromeric GluN1/2A/2B receptors; details: read-out: glycine EC50; previously reported; ref Lotti et al., 2025; cited from earlier work
[8] = glycine near EC50, saturating glutamate
[9] = read-out: IC50 (95% CI), […] μM glycine, 300 μM glutamate
[10] = read-out: IC50 (95% CI), […] μM glycine

| Structure (SMILES) | Hill slope nH of inhibition (GluN1/2A-V783L) | decrease of potency compared to wild type GluN1/2A (GluN1/2A-V783L) [fold] | Hill slope nH of inhibition (GluN1/2B receptors) | selectivity for GluN1/2A over GluN1/2B (GluN1/2B receptors) [fold] | Hill slope nH of inhibition [2] | IC50 [2] [µM] | Hill slope nH of inhibition (GluN1/2D receptors) | selectivity for GluN1/2A over GluN1/2D (GluN1/2D receptors) [fold] | Hill slope nH of inhibition (GluN1/2A receptors [3]; 1 μM glycine, 100 μM glutamate) | selectivity for GluN1/2A over GluN1/2B-D receptors (GluN1/2A receptors [3]) [fold] | IC50 (GluN1/2A receptors [3]; 100 μM glutamate) [µM] | Kb (GluN1/2A receptors [4]) [µM] | negative allosteric interaction constant α (GluN1/2A receptors [4]) | selectivity for GluN1/2A over GluN1/2C (GluN1/2C receptors) [fold] | Hill slope nH of inhibition (GluN1/2A-V783F) | decrease of potency compared to wild type GluN1/2A (GluN1/2A-V783F) [fold] | other results |
| --- | --- | --- | --- | --- | --- | --- | --- | --- | --- | --- | --- | --- | --- | --- | --- | --- | --- |
| O=C(NNC(=O)c1ccc(CNS(=O)(=O)c2ccc(F)c(Cl)c2)cc1)c1ccccc1 [TCN-201] | 1.1 | 8.1 | 1.6 | 30 | 1.2 | 0.28 | 1.9 | 39 | 1.2 | > 50 | 0.1 | 0.042 | 0.0032 | > 50 | 1.1 | 1.9 | blood-brain barrier penetration [1]: lack blood-brain barrier penetration; Hill slope nH of inhibition (GluN1/2A-M788T; 0.3 μM glycine, 300 μM glutamate): 1.4; decrease of potency compared to wild type GluN1/2A (GluN1/2A-M788T; [8]): no significant effects; IC50 (GluN1/2A-M788T; read-out: IC50 (95% CI), 0.3 μM glycine, 300 μM glutamate): 0.14 µM; Hill slope nH of inhibition (GluN1/2A-V529I; 1 μM glycine, 300 μM glutamate): 1.5; decrease of potency compared to wild type GluN1/2A (GluN1/2A-V529I; [8]): 1.5 fold; Hill slope nH of inhibition (GluN1/2A-E789Q; 1 μM glycine, 300 μM glutamate): 1.3; change of potency compared to wild type GluN1/2A (GluN1/2A-E789Q; [8]): no significant effects; IC50 (GluN1/2A-E789Q; [9]): 0.078 µM; Hill slope nH of inhibition (GluN1/2A-T797S; 1 μM glycine, 300 μM glutamate): 1.4; decrease of potency compared to wild type GluN1/2A (GluN1/2A-T797S; [8]): no significant effects; IC50 (GluN1/2A-T797S; [9]): 0.068 µM; Hill slope nH of inhibition (GluN1/2A-M788I; 1 μM glycine, 300 μM glutamate): 1.3; decrease of potency compared to wild type GluN1/2A (GluN1/2A-M788I; [8]): no significant effects; IC50 (GluN1/2A-M788I; [9]): 0.12 µM |
| O=C(CSc1nnc(NCc2ccccc2)s1)NCC1CCCCC1 [TCN-213] | 1.1 | 4.8 | 1.3 | 22 | 0.9 | 4 | 1.5 | 29 | 1.1 | > 50 | 0.83 |  |  | 16 | 1.1 | 2.6 | Hill slope nH of inhibition (GluN1/2A-I755V+Y754K): 1.0; allosteric constant α (GluN1/2A receptors [5]): 0.043; Hill slope nH of inhibition (GluN1/2A-Y754K; 1 μM glycine): 1.1; IC50 (GluN1/2A-Y754K; [10]): 1.2 µM; Hill slope nH of inhibition (GluN1/2A-I755V; 1 μM glycine): 1.1; IC50 (GluN1/2A-I755V; [10]): 1.2 µM; Hill slope nH of inhibition (GluN1/2A receptors [3]; 1 μM glycine, 10 μM glutamate): 1.1; Hill slope nH of inhibition (GluN1/2A receptors [3]; 30 μM glycine, 300 μM glutamate): 1.3; IC50 (GluN1/2A receptors [3]; 10 μM glutamate): 0.96 µM; Hill slope nH of inhibition (GluN1/2C receptors; 0.3 μM glycine, 100 μM glutamate): 1.1; Hill slope nH of inhibition (GluN1/2A-I755F; 1 μM glycine, 300 μM glutamate): 1.0; reduction of potency compared to wild type GluN1/2A (GluN1/2A-I755F; glycine EC50 concentration, saturating glutamate): not significantly different; IC50 (GluN1/2A-I755F; [9]): 1.1 µM |
| Cc1ncc(CNC(=O)c2cnc(CNS(=O)(=O)c3ccc(F)c(Cl)c3)cn2)s1 [MPX-004] |  |  |  |  |  |  |  |  |  |  |  | 0.0093 | 0.0018 |  |  |  | effect on EPSC decay times (weighted deactivation time constant τW) [6]: increases EPSC decay times |
| NCC(=O)O [Glycine] |  |  |  |  |  |  |  |  |  |  |  |  |  |  |  |  | EC50 [7]: 0.99 µM |
